Laboratory results published in ChEMBL document CHEMBL4325832, “Novel Benzazole Derivatives Endowed with Potent Antiheparanase Activity” (J Med Chem, 2018).
The source made the active and inactive calls. No cut-off for these calls is given here.

How the values were obtained:
[1] = target: T1, Heparanase (Homo sapiens, UniProt Q9Y251); assay: Inhibition of recombinant HPSE GS3 (unknown origin) using fondaparinux as substrate incubated for 3 hrs in absence of light by WST1 based colorimetry
T1 sequence (Q9Y251 whole entry): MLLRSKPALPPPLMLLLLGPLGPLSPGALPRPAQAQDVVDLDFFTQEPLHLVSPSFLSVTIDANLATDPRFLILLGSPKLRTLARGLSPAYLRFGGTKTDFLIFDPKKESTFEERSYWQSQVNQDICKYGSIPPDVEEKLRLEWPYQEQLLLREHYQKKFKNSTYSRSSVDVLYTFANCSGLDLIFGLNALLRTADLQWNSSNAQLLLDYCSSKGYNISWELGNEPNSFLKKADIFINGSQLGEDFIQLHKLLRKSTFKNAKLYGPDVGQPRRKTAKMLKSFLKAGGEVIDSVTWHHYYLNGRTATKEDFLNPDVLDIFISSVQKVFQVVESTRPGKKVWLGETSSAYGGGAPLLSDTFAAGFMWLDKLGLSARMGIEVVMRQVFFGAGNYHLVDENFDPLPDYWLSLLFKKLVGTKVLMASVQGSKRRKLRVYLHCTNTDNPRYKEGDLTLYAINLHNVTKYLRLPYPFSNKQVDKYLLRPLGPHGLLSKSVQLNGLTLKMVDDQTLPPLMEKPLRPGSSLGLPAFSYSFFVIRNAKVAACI

[2] = tested on: HT-1080; assay: Antiproliferative activity against human HT1080 cells after 3 days by SRB assay
[3] = tested on: U-87 MG; assay: Antiproliferative activity against human U87MG cells after 3 days by SRB assay
[4] = tested on: U2OS; assay: Antiproliferative activity against human U2OS cells after 3 days by SRB assay
[5] = tested on: HT-1080; assay: Inhibition of cell invasion in human HT1080 cells at 1 uM after 24 hrs by SRB staining based matrigel invasion chamber assay relative to control; type: functional; conditions: HT-1080, 24 h
Method in brief: (§1)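 HT1080, U87MG and U2OS cells pretreated with compound in complete medium for 24 h, harvested, resuspended in serum-free medium and seeded at 2.5 × 10^4 cells/filter into Growth Factor Reduced Matrigel-coated Transwell upper chambers. Same concentration in both upper and lower chambers. After 24 h, invaded cells SRB-stained and counted under microscope at 40X-100X. Student's 2-tailed t test, P<0.05.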

[6] = tested on: U-87 MG; assay: Inhibition of cell invasion in human U87MG cells at 1 uM after 24 hrs by SRB staining based matrigel invasion chamber assay relative to control; type: functional, U-87MG ATCC; method in brief: as §1
[7] = tested on: U2OS; assay: Inhibition of cell invasion in human U2OS cells at 1 uM after 24 hrs by SRB staining based matrigel invasion chamber assay relative to control; type: functional; method in brief: as §1
[8] = Antiproliferative activity against human CME1 cells after 72 hrs by cell counting analysis
[9] = tested on: A204; assay: Antiproliferative activity against human A204 cells after 72 hrs by cell counting analysis; conditions: A204, 72 h
[10] = Antiproliferative activity against human CME1 cells assessed as inhibition of cell proliferation at 3.1 uM after 24 hrs by cell counting analysis relative to control; type: functional; set-up: scale not given: the % may be the effect or the level left
Method in brief: (§2)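 CME-1 or A204 cells in RPMI plus 10% FBS, exposed to drug in DMSO or solvent alone for 24 h. Proliferation assessed by cell counting and expressed as percent inhibition versus control. DMSO final 0.5% (CME-1) or 0.25% (A204).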

[11] = tested on: A204; assay: Antiproliferative activity against human A204 cells assessed as inhibition of cell proliferation at 3.1 uM after 24 hrs by cell counting analysis relative to control; type: functional; set-up: scale not given: the % may be the effect or the level left; method in brief: as §2
[12] = species on record: Homo sapiens; assay: Anti-invasive activity against human CME1 cells after 24 hrs by SRB staining based matrigel invasion chamber assay; type: functional, cell-based
Method in brief: (§3)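 CME-1 or A204 cells pretreated with drug in complete medium for 24 h, then resuspended in serum-free medium and placed in upper chamber of Growth Factor Reduced Matrigel-coated Transwells (1.2 × 10^5 CME-1 or 1.8 × 10^5 A204 cells/filter). Same drug concentration in both upper and lower chambers, 24 h. Invaded cells SRB-stained and counted microscopically. DMSO final 0.5% (CME-1) or 0.25% (A204).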

[13] = tested on: A204; assay: Anti-invasive activity against human A204 cells after 24 hrs by SRB staining based matrigel invasion chamber assay; type: functional, cell-based; method in brief: as §3
[14] = tested on: HT-1080; assay: Downregulation of HPSE1 mRNA expression in human HT1080 cells at 1 uM after 24 hrs by qPCR analysis; type: functional, cell-based
Method in brief: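 HT1080 cells treated 24 h with compound at 1 μM. Total RNA extracted and reverse-transcribed. HPSE-1 mRNA quantified by real-time qPCR using the ΔΔCt method, […]. Expressed as percent of untreated cells.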

[15] = species on record: Homo sapiens; conditions: 1.5 uM
[16] = tested on: A204; conditions: Homo sapiens, 1.5 uM
[17] = tested on: HT-1080; assay: Inhibition of cell invasion in human HT1080 cells at 10 uM after 24 hrs by SRB staining based matrigel invasion chamber assay relative to control; type: functional; method in brief: as §1
[18] = tested on: U-87 MG; assay: Inhibition of cell invasion in human U87MG cells at 10 uM after 24 hrs by SRB staining based matrigel invasion chamber assay relative to control; type: functional; method in brief: as §1
[19] = tested on: U2OS; assay: Inhibition of cell invasion in human U2OS cells at 10 uM after 24 hrs by SRB staining based matrigel invasion chamber assay relative to control; conditions: read-out: INH
[20] = tested on: U2OS; conditions: Homo sapiens, 10 uM

Q: For `COc1ccc(C(=O)Nc2ccc(CNc3ccc(-c4nc5cc(CC(=O)O)ccc5o4)cc3)cc2)cc1Br`, which IC50 [1] is on record?
A: Its IC50 is > 10 µM.

Q: For `COc1ccc(C(=O)Nc2ccc(CNc3ccc(-c4nc5cc(CC(=O)N[C@@H](CCCCN)C(=O)O)ccc5o4)cc3F)cc2)cc1Br`, which IC50 [1] is on record?
A: Its IC50 is > 10 µM.

Q: Which results are given for `COc1ccc(C(=O)Nc2ccc(CNc3ccc(-c4nc5ccccc5[nH]4)cc3F)cc2)cc1Br`?
A: IC50 ([2]; Homo sapiens, HT-1080, 72 h): 8.7 µM; IC50 ([3]; Homo sapiens, U-87 MG, 72 h): 2.8 µM; IC50 ([4]; Homo sapiens, U2OS, 72 h): 1.7 µM; inhibition at 1 µM [5]: 50 to 90%; inhibition at 1 µM [6]: 50 to 90%; inhibition at 1 µM [7]: 50 to 90%; IC50 [8]: 3.9 µM; IC50 [9]: 3.4 µM; Activity [10]: 15%; Activity [11]: 5%; Activity [12]: Dose-dependent effect; Activity [13]: Dose-dependent effect; Activity [14]: Active; inhibition [15]: inactive; inhibition [16]: inactive

Q: With `COc1ccc(C(=O)Nc2ccc(CNc3ccc(-c4nc5cc(CC(=O)NCC(=O)O)ccc5[nH]4)cc3F)cc2)cc1Br` as the compound, how does the IC50 [1] read?
A: The IC50 was 0.64 µM.

Q: And the IC50 ([2]; ht-1080)?
A: Its IC50 is “Not Active”.

Q: What about the IC50 ([3]; u-87mg atcc) of the same compound?
A: The IC50 was “Not Active”.

Q: And the IC50 ([4]; u2os)?
A: Its IC50 is “Not Active”.

Q: What about the inhibition [17] of the same compound?
A: Its inhibition is “inactive”.

Q: And the inhibition ([18]; U-87MG ATCC)?
A: The inhibition was “inactive”.

Q: And the inhibition at 10 µM [19]?
A: The inhibition at 10 µM was < 50%.

Q: With `COc1ccc(C(=O)Nc2ccc(CNc3ccc(-c4nc5cc(CC(=O)O)ccc5[nH]4)cc3)cc2)cc1Br` as the compound, how does the IC50 [1] read?
A: The IC50 was > 10 µM.

Q: With `COc1ccc(C(=O)Nc2ccc(CNc3ccc(-c4nc5cc(CC(=O)NCC(=O)O)ccc5o4)cc3F)cc2)cc1Br` as the compound, how does the IC50 ([2]; ht-1080) read?
A: The IC50 was “Not Active”.

Q: And the IC50 ([3]; u-87mg atcc)?
A: The IC50 was “Not Active”.

Q: What about the IC50 ([4]; u2os) of the same compound?
A: Its IC50 is “Not Active”.

Q: Which IC50 [1] does the source give for `COc1ccc(C(=O)Nc2ccc(CNc3ccc(-c4nc5cc(CC(=O)NCB(O)O)ccc5o4)cc3F)cc2)cc1Br` here?
A: Its IC50 is > 10 µM.

Q: Which IC50 ([2]; ht-1080) does the source give for `COc1ccc(C(=O)Nc2ccc(CNc3ccc(-c4nc5cc(CC(=O)N[C@@H](CCC(=O)O)C(=O)O)ccc5o4)cc3F)cc2)cc1Br` here?
A: Its IC50 is “Not Active”.

Q: And the IC50 ([3]; u-87mg atcc)?
A: Its IC50 is “Not Active”.

Q: What about the IC50 ([4]; u2os) of the same compound?
A: Its IC50 is “Not Active”.

Q: And the inhibition at 10 µM ([17]; HT-1080, 24 h)?
A: The inhibition at 10 µM was 50 to 90%.

Q: What about the inhibition at 10 µM [18] of the same compound?
A: The inhibition at 10 µM was 50 to 90%.

Q: What about the inhibition [20] of the same compound?
A: Its inhibition is “inactive”.

Q: Which IC50 ([2]; Homo sapiens, HT-1080, 72 h) does the source give for `COc1ccc(C(=O)Nc2ccc(CNc3ccc(-c4nc5ccccc5[nH]4)cc3)cc2)cc1Br` here?
A: The IC50 was 3.1 µM.

Q: What about the IC50 ([3]; Homo sapiens, U-87 MG, 72 h) of the same compound?
A: The IC50 was 2.7 µM.

Q: And the IC50 ([4]; Homo sapiens, U2OS, 72 h)?
A: The IC50 was 2.1 µM.

Q: And the inhibition at 1 µM [5]?
A: Its inhibition at 1 µM is 50 to 90%.

Q: And the inhibition at 1 µM [6]?
A: Its inhibition at 1 µM is 50 to 90%.

Q: And the inhibition at 1 µM [7]?
A: Its inhibition at 1 µM is 50 to 90%.

Q: And the Activity [14]?
A: Its Activity is “inactive”.
